# Test results as given in ChEMBL document CHEMBL2146359, “HCV NS5A replication complex inhibitors. Part 2: investigation of stilbene prolinamides” (Bioorg Med Chem Lett, 2012).
# Key:
# [1] = tested on: Hepatitis C virus; assay: Antiviral activity against HCV genotype 1b infected in human Huh7 cells assessed as inhibition of viral replication by FRET assay; format: functional, organism-based, Hepacivirus hominis; conditions: Huh-7
# Procedure, shortened: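 Replicon potency values are the means of at least two experiments.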
# [2] = AUC in rat at 1.8 mg/kg, iv; format: ADME, organism-based; parameters: dose 1.8 mg/kg, route intravenous; conditions: plasma
# [3] = Cytotoxicity against human HuH7 cells after 72 hrs by Alamar Blue assay; format: cell-based; conditions: Huh-7 cells
# [4] = Cmax in rat at 1.8 mg/kg, po and iv; format: ADME, organism-based; parameters: dose 1.8 mg/kg, route oral; conditions: in vivo
# [5] = Solubility of the compound; format: physicochemical
# [6] = Metabolic stability in rat liver microsomes assessed as compound remaining after 10 mins; format: ADME, Microsome; conditions: read-out: Stability
# [7] = AUC in rat at 1.8 mg/kg, po; format: ADME, organism-based; parameters: dose 1.8 mg/kg, route oral; conditions: plasma
# [8] = Half life in rat at 1.8 mg/kg, po and iv; format: ADME, organism-based; parameters: dose 1.8 mg/kg, route oral; conditions: in vivo
# [9] = Oral bioavailability in rat at 1.8 mg/kg; format: ADME, organism-based; conditions: in vivo
# [10] = tested on: Rattus norvegicus; assay: Volume of distribution at steady state in rat at 1.8 mg/kg, po and iv; format: ADME, organism-based; parameters: dose 1.8 mg/kg, route oral; conditions: in vivo
# [11] = tested on: Bovine viral diarrhea virus 1; assay: Antiviral activity against BVDV1; format: functional, organism-based; conditions: Bovine viral diarrhea virus isolates and strains
# [12] = Half life in rat at 2.5 mg/kg, po and iv; format: ADME, organism-based; parameters: dose 2.5 mg/kg, route oral; conditions: in vivo
# [13] = tested on: Rattus norvegicus; assay: Volume of distribution at steady state in rat at 2.5 mg/kg, po and iv; format: ADME, organism-based; parameters: dose 2.5 mg/kg, route oral; conditions: in vivo
# [14] = tested on: Rattus norvegicus; assay: AUC in rat at 2.5 mg/kg, iv; format: ADME, organism-based, Plasma; parameters: dose 2.5 mg/kg, route intravenous; conditions: in vivo
# [15] = Permeability across human Caco2 cells; format: ADME, cell-based; conditions: Caco-2, read-out: permeability
# [16] = Half life in rat at 1.6 mg/kg, po and iv; format: ADME, organism-based; parameters: dose 1.6 mg/kg, route oral; conditions: in vivo
# [17] = AUC in rat at 1.6 mg/kg, iv; format: ADME, organism-based; parameters: dose 1.6 mg/kg, route intravenous; conditions: plasma
# [18] = tested on: Rattus norvegicus; assay: Volume of distribution at steady state in rat at 1.6 mg/kg, po and iv; format: ADME, organism-based; parameters: dose 1.6 mg/kg, route oral; conditions: in vivo
# [19] = Cmax in rat at 2.8 mg/kg, po and iv; format: ADME, organism-based; parameters: dose 2.8 mg/kg, route oral; conditions: in vivo
# [20] = tested on: Rattus norvegicus; assay: Volume of distribution at steady state in rat at 2.8 mg/kg, po and iv; format: ADME, organism-based; parameters: dose 2.8 mg/kg, route oral; conditions: in vivo
# [21] = AUC in rat at 2.8 mg/kg, iv; format: ADME, organism-based; parameters: dose 2.8 mg/kg, route intravenous; conditions: plasma
# [22] = Oral bioavailability in rat at 2.8 mg/kg; format: ADME, organism-based; conditions: in vivo
# [23] = AUC in rat at 2.8 mg/kg, po; format: ADME, organism-based; parameters: dose 2.8 mg/kg, route oral; conditions: plasma
# [24] = Half life in rat at 2.8 mg/kg, po and iv; format: ADME, organism-based; parameters: dose 2.8 mg/kg, route oral; conditions: in vivo
Compound,EC50 [1] [µM],AUC [2] [ng·h/mL],Cmax [4] [ng/mL],solubility [5] [µg/mL],remaining at 10 min [6] [%],AUC [7] [ng·h/mL],half-life [8] [h],bioavailability [9] [%],Vdss [10] [L/kg],EC50 [11] [µM],Papp [15] [×10⁻⁶ cm/s],CC50 at 72 h [3] [µM],further results
O=C(Nc1ccc(/C=C/c2ccc(NC(=O)[C@@H]3CCCN3C(=O)OCc3ccccc3)cc2)cc1)[C@@H]1CCCN1C(=O)OCc1ccccc1,0.00897,1620,4,< 1,77,37,4.6,2,4.3,> 10,,> 10,
O=C(Nc1ccc(/C=C/c2ccc(NC(=O)[C@@H]3C[C@@H](O)CN3C(=O)OCc3ccccc3)cc2)cc1)[C@@H]1C[C@@H](O)CN1C(=O)OCc1ccccc1,0.0289,,,,99,,,,,> 10,3.5,> 10,half-life [16]: 6.4 h; AUC [17]: 2450 ng·h/mL; Vdss [18]: 1 L/kg
O=C(Nc1ccc(/C=C/c2ccc(NC(=O)[C@@H]3CCCN3C(=O)CC3CC3)cc2)cc1)[C@@H]1CCCN1C(=O)CC1CC1,0.062,,,4.4,84,,,,,> 10,0.4,> 10,Cmax [19]: 1500 ng/mL; Vdss [20]: 0.8 L/kg; AUC [21]: 18500 ng·h/mL; bioavailability [22]: 64%; AUC [23]: 11900 ng·h/mL; half-life [24]: 4.9 h

# The next lines start with results.
EC50 [1] [µM],AUC [2] [ng·h/mL],Cmax [4] [ng/mL],solubility [5] [µg/mL],remaining at 10 min [6] [%],AUC [7] [ng·h/mL],half-life [8] [h],bioavailability [9] [%],Vdss [10] [L/kg],EC50 [11] [µM],Papp [15] [×10⁻⁶ cm/s],Compound,CC50 at 72 h [3] [µM],further results
0.0015,,,,82,,,,,> 10,< 1.5,CC(=O)N1CCC[C@H]1C(=O)Nc1ccc(/C=C/c2ccc(NC(=O)[C@@H]3CCCN3C(=O)Cc3ccccc3)cc2)cc1,> 10,half-life [12]: 5.2 h; Vdss [13]: 1.2 L/kg; AUC [14]: 101535 ng·h/mL
0.000784,3080,120,53,88,322,9.3,10,2.9,> 10,1.6,O=C(Nc1ccc(/C=C/c2ccc(NC(=O)[C@@H]3CCCN3C(=O)Cc3cccnc3)cc2)cc1)[C@@H]1CCCN1C(=O)Cc1cccnc1,> 10,
